Screening data: PubChem, several laboratories
Only some compounds are listed: those with a hit (about 1% of all), similar ones and a draw of the others.
Efa HMGR inh: inhibitors of class II HMG-CoA reductase from Enterococcus faecalis | purified E. faecalis HMGR, NADPH absorbance 340 nm kinetic | inhibition, % at 10 µM | 0.41% of 190,000 active | AID 1066;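 active means inhibition above a set limit, the median over all tested compounds plus 3 SD, cut at about 9.5% in these data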;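 further: enzyme runs in reverse so mevalonate oxidation gives rising NADPH absorbance; 0% = complete reaction with DMSO and 100% = background rate lacking mevalonate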
PERK inhibitor: inhibitors of human PERK kinase. 0.17% of 220,000 active. AID 1416. CHO PERK-DD fusion, SEAP luminescence translation reporter. inhibition, % at 5.6 µM;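 active means inhibition above the mean inhibition of all tested compounds plus 3 SD, set separately per screening campaign, cut at about 2.9% in these data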;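 further: PERK kinase domain activated by AP20187 dimerizer at 100 nM; 0% = DMSO with dimerizer and 100% = rapamycin at 8.4 µM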
L929 necroptosis: L929 zVAD cell death inhibition. L929 zVAD necroptosis rescue, ATP luminescence, 24 h; with zVAD 60 µM. viability rescue, % at 10 µM. 0.38% of 220,000 active;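 active means activation, scaled between plate controls, above about 75%, limit read from the data; inactive means activation under that limit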;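 further: 0% = zVAD with DMSO and 100% = DMSO alone without zVAD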
TNF death inh: inhibitors of TNF-alpha induced necroptosis in Jurkat FADD-/- cells; 0.068% of 220,000 active; activation (protection from cell death), % at 10 µM; Jurkat FADD-/- TNF necroptosis rescue, ATP luminescence, 24 h; 0 = TNF only, 100 = no-TNF cells; AID 463075;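 active means activation, meaning protection from cell death, of at least 50% relative to plate controls; inactive means activation below 50%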;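 further: necroptosis triggered by 40 ng/mL TNF-alpha added together with compound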
Rad51 HR inh: Rad51 (human) homologous recombination inhibition. Q06609. hRad51 DNA strand exchange, fluorescence dequenching. inhibition, % at 10 µM. 0.085% of 200,000 active;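 active means inhibition above 40% at the single screening dose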;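 further: 0% = DMSO control wells and 100% = blanks with heterologous ssDNA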
Target sequence (Q06609 whole entry, looked up): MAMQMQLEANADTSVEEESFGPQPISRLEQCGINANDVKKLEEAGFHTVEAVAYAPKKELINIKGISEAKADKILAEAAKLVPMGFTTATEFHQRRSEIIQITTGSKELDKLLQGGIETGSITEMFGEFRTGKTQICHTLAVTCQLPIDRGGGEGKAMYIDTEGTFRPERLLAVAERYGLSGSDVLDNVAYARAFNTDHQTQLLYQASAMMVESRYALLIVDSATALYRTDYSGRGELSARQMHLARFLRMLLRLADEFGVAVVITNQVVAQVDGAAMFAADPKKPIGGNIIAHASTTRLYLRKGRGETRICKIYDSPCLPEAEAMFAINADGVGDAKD
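Material: hRad51 filaments on single-stranded DNA; Reagent: Donor/quencher-labelled 47-bp dsDNA substrate; Compound: 10 µM final, single point; Schedule: 37 °C 15-min filament assembly, 30-min compound preincubation, 15-min exchange; Technique: FRET fluorescence, excitation 485 nm, emission 520 nm; Benchmarks: control wells and blank wells on each plate.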
zVAD necrop conf: confirmed blocker of zVAD induced death in L929 cells; L929 zVAD-induced necroptosis rescue, ATP luminescence, 24 h; activation (protection from necroptosis), % at 10 µM; shares compounds with L929 necroptosis; AID 463117; 16% of 760 active;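 active means mean protection from necroptosis of at least 50% over duplicate tests; inactive means mean protection below 50%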;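 further: 0% = cells with zVAD alone and 100% = vehicle cells without zVAD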
* = called active by the depositor.

CCCC(=O)Nc1nc2ccc(S(N)(=O)=O)cc2s1 was read as Efa HMGR inh -6, PERK inhibitor 0, L929 necroptosis 80*, TNF death inh 0, Rad51 HR inh 6 and zVAD necrop conf 1.
`CCCC(=O)Nc1cccc(C(=O)Nc2nccs2)c1` gave Efa HMGR inh -10, PERK inhibitor -1, L929 necroptosis 98*, TNF death inh 13, Rad51 HR inh -4 and zVAD necrop conf 35.
Cc1c(Cl)cccc1NC(=S)Nc1ccc2[nH]c(=O)[nH]c2c1 was read as PERK inhibitor 1, L929 necroptosis -1, TNF death inh -3 and Rad51 HR inh 2.
For CCOC(=O)/C(C#N)=C/c1ccc(N2CCN(C)CC2)cc1 the results were Efa HMGR inh -2, PERK inhibitor 1, L929 necroptosis 4, TNF death inh 10 and Rad51 HR inh 0.
Screening O=C(COC(=O)c1ccc(O)cc1)Nc1ccc(Cl)cc1 returned Efa HMGR inh -6, PERK inhibitor 0, L929 necroptosis 78*, TNF death inh 2, Rad51 HR inh -5 and zVAD necrop conf 21.
For COc1ccc(N2CCN(C(=O)Nc3cccc(C(F)(F)F)c3)CC2)cc1 the results were Efa HMGR inh 0, PERK inhibitor -1, L929 necroptosis 0, TNF death inh 2 and Rad51 HR inh 4.
CC(=O)N(C(C)=O)c1ncc2c([nH]c3ccccc32)c1C#N was read as Efa HMGR inh -2, PERK inhibitor 2, L929 necroptosis 87*, TNF death inh -11, Rad51 HR inh -1 and zVAD necrop conf 44.
`CCN1C(=O)/C(=C/c2ccc(C)s2)NC1=S` gave Efa HMGR inh 0, PERK inhibitor 0, L929 necroptosis 98*, TNF death inh 49, Rad51 HR inh 5 and zVAD necrop conf 94*.
Screening O=C(Nc1ccc(N2CCOCC2)cc1)c1ccc(S(=O)(=O)NCc2ccco2)cc1 returned PERK inhibitor -1, L929 necroptosis 0, TNF death inh -1 and Rad51 HR inh -18.
For COc1ccc(CC(=O)Nc2ccc(-c3cn4cccc(C)c4n3)cc2)cc1OC the results were Efa HMGR inh -4, PERK inhibitor -2, L929 necroptosis -1, TNF death inh -2 and Rad51 HR inh 4.
`CN(C)C(=O)c1ccc(-c2nnc(NCc3ccccc3)c3ccccc23)cc1` gave Efa HMGR inh -1, PERK inhibitor 0, L929 necroptosis 75*, TNF death inh 2, Rad51 HR inh 7 and zVAD necrop conf 36.
`Fc1ccc(NC(=S)N2N=CCC2c2ccccc2)cc1` (centres undefined) gave Efa HMGR inh -10, PERK inhibitor -1, L929 necroptosis 82*, TNF death inh 94*, Rad51 HR inh -5 and zVAD necrop conf 10.
Screening CCN1CCN(C(=O)CCCn2c(C)c3cnn(-c4ccccc4)c(=O)c3c2C)CC1 returned Efa HMGR inh -1, PERK inhibitor 1, L929 necroptosis 0, TNF death inh 1 and Rad51 HR inh 4.
`CC(=O)c1ccc(OCC(=O)Nc2ccc3c(c2)CCC3)cc1` gave Efa HMGR inh -6, PERK inhibitor 1, L929 necroptosis 75*, TNF death inh -2, Rad51 HR inh 3 and zVAD necrop conf 0.
CC(C)c1ccc(CNC(=O)C(=O)NCC2CCCO2)cc1 (centres undefined) was read as Efa HMGR inh -2, PERK inhibitor 1, L929 necroptosis 3, TNF death inh 1 and Rad51 HR inh 0.
C/C(CC(=O)NC(C)C)=N\NC(=O)C(c1ccccc1)c1ccccc1 was read as Efa HMGR inh -1, PERK inhibitor 1, L929 necroptosis 82*, TNF death inh 30, Rad51 HR inh 13 and zVAD necrop conf 40.
`O=C(Cn1nc(-c2cccc([N+](=O)[O-])c2)c2ccccc2c1=O)NCC1CCCO1` (centres undefined) gave Efa HMGR inh 1, PERK inhibitor 1, L929 necroptosis 3, TNF death inh 0 and Rad51 HR inh -6.
Screening COCC(C)n1c(C)cc(C(=O)CSc2nnnn2-c2ccc(O)cc2)c1C (centres undefined) returned Efa HMGR inh 0, PERK inhibitor 1, L929 necroptosis 76*, TNF death inh 0, Rad51 HR inh 5 and zVAD necrop conf 47.
Cc1ccc(C(=O)CCC(=O)N2CCN(C(=O)c3ccco3)CC2)cc1 was read as Efa HMGR inh 0, PERK inhibitor 0, L929 necroptosis 76*, TNF death inh -1, Rad51 HR inh 2 and zVAD necrop conf 8.
CCN1CCN(Cc2ccc(NC(=O)c3cc(NC(=O)N4CCNC4=O)cc(OC)c3)cc2C(F)(F)F)CC1 was read as L929 necroptosis 78*, TNF death inh -8, Rad51 HR inh -7 and zVAD necrop conf 64*.
For CC(=NCCc1c(C)[nH]c2ccc(C)cc12)C1=C(O)CC(c2ccccc2)CC1=O (centres undefined) the results were Efa HMGR inh -3, PERK inhibitor -1, L929 necroptosis 0, TNF death inh -3 and Rad51 HR inh 0.
Screening Cc1nonc1OCCNCc1c(C(=O)N2CCCCCCC2)nc2ccc(Cl)cn12 returned Efa HMGR inh -4, PERK inhibitor 1, L929 necroptosis -1, TNF death inh 0 and Rad51 HR inh 17.
`CCN(CCO)c1ccc(N=Nc2cc(C)[nH]n2)cc1` gave PERK inhibitor 0, L929 necroptosis 85*, TNF death inh 26, Rad51 HR inh -4 and zVAD necrop conf 34.
COc1ccc(/C=N/Nc2ccccn2)c(OC)c1OC was read as Efa HMGR inh -1, PERK inhibitor 0, L929 necroptosis 83*, TNF death inh 27, Rad51 HR inh 15 and zVAD necrop conf 12.
`O=C(O)/C=C/C(=O)Nc1ccc(Oc2ncnc3cc(Cl)ccc23)nc1` gave PERK inhibitor 1, L929 necroptosis 1, TNF death inh 0 and Rad51 HR inh 15.
Screening Cc1ccc(S(=O)(=O)N2CCCCC2)cc1NC(=O)COC(=O)c1ccc(O)cc1 returned Efa HMGR inh 1, PERK inhibitor 1, L929 necroptosis 0 and TNF death inh 0.
For Cn1c(C(=O)NCc2ccccn2)cc2c(=O)n(C)c3ccccc3c21 the results were Efa HMGR inh -8, PERK inhibitor 1, L929 necroptosis 89*, TNF death inh 1, Rad51 HR inh -5 and zVAD necrop conf 3.
Screening CC1CC(C)CN(C(=O)CSc2nnc(-c3ccc(F)cc3)o2)C1 (centres undefined) returned Efa HMGR inh 3, PERK inhibitor 0, L929 necroptosis 89*, TNF death inh 1, Rad51 HR inh 7 and zVAD necrop conf 12.
`COC(=O)c1c(C)[nH]c(C(=O)OCc2ccc(F)cc2)c1C` gave Efa HMGR inh 0, PERK inhibitor 0, L929 necroptosis 79*, TNF death inh 1, Rad51 HR inh 2 and zVAD necrop conf 3.
